Hits are enriched below; roughly 2% of the tested compounds scored in any of these assays.
PABP polyA inh – PABP poly(A) RNA binding inhibitors, primary screen, biochemical, fluorescence polarization, uHTS; Polyadenylate-binding protein 1 (Homo sapiens), P11940; inhibition, % at 35 µM; 290,000 tested, 1% active; AID 2014, 2009;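 note: calls also rest on retests at 20 µM and on dose response follow-up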
HCV core dimer – inhibitors of HCV core protein dimerization, primary screen, biochemical, TR-FRET, high-throughput; 300,000 tested, 0.33% active; inhibition, % at 5 µM; TR-FRET GST/Flag-core106 dimerization, 1536-well;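 active = inhibition above the mean of all tested compounds plus 3 SD, set per screening campaign, cut at about 45% in these data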
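Assay system: GST-tagged and Flag-tagged HCV core protein residues 1-106 / Times: compound-protein-antibody incubation 4 h at 22.5 °C / Signal: time-resolved FRET, ex 340 nm, em 617 and 671 nm / Evaluation: % inhibition based on acceptor/donor emission ratio / Benchmarks: wells lacking GST-core106 and wells with excess unlabelled core106 / Repeats: singlicate, one well per compound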
PABP1 MLLE inh – inhibitors of PABP1 MLLE–PAM2 peptide binding, primary screen, biochemical, fluorescence polarization, FITC-PAM2, GST-MLLE; Polyadenylate-binding protein 1 (Homo sapiens), P11940; inhibition, % at 20 µM; 360,000 tested, 0.36% active; AID 588489, 2011; in the data active = inhibition above about 35%, passing the limit was not always enough;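 note: plate controls were DMSO wells with GST-MLLE for no effect and wells lacking GST-MLLE protein for full effect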
eIF4H inh – human eIF4H binding inhibitors, primary screen, translation initiation inhibitor project, biochemical, uHTS, fluorescence polarization | Eukaryotic translation initiation factor 4H (Homo sapiens), Q15056 | eIF4H fluorescence polarization binding assay | inhibition, % at 35 µM | 290,000 tested, 0.94% active;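 note: calls also rest on retests at 20 µM and on dose response follow-up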
NS3 helicase inh – inhibitors of HCV NS3 helicase, primary screen, biochemical, Cy5 molecular beacon fluorescence; 290,000 tested, 0.56% active; inhibition, % at 10.9 µM; NS3 helicase DNA unwinding; AID 1800, 2009;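 active = inhibition above the mean of all tested compounds plus 3 SD, set per campaign, cut at about 35% in these data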;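 note: 0% = DMSO wells and 100% = thioflavine S control wells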
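Measured by: Cy5 fluorescence, 0 and 60 min reads / Assay system: NS3 helicase fragment of HCV / Control set: low DMSO, high thioflavine S at 110 µM / Times: 1 h reaction at 25 °C, ATP-initiated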
FID counter – compounds displacing fluorescent DNA intercalator, primary screen, artefact control for HCV NS3 helicase inhibitor project, biochemical, FID fluorescence; inhibition, % at 7.9 µM; DNA fluorescent intercalator displacement; 290,000 tested, 0.17% active; in the data active = inhibition above about 37%;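 note: 0% = vehicle and 100% = reference compound; higher means more ethidium bromide displaced from hairpin DNA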
Active calls of the source: *. Unless noted, the rule behind the calls is not given here.

Screening O=[N+]([O-])c1ccc(-c2ccc(/C=N/c3c(-c4ccco4)nc4ccccn34)o2)c(Cl)c1 returned PABP polyA inh -4, eIF4H inh 34, NS3 helicase inh 17 and FID counter 2.
For CC(=O)c1c(C)[nH]c(C(=O)CN2CCN(S(=O)(=O)c3ccccc3[N+](=O)[O-])CC2)c1C the results were PABP1 MLLE inh -12.
For Cc1ccc(/C=C2\CCC3=C2OC(N)=C(C#N)C3c2ccc(C)cc2)cc1 (stereo unspecified) the results were PABP polyA inh inconclusive, HCV core dimer 76*, PABP1 MLLE inh 120, eIF4H inh inconclusive, NS3 helicase inh 32 and FID counter -15.
`Cc1ccc(-n2nc(-c3ccco3)cc2C(=O)O)cc1` gave PABP polyA inh 60*, HCV core dimer 6, PABP1 MLLE inh 14, eIF4H inh 94*, NS3 helicase inh 21 and FID counter -27.
Screening Cc1ccc(Cc2c(-c3ccc(C#N)cc3)nc3c4ccccc4ccn23)cc1 returned PABP1 MLLE inh -7.
`Cc1ccc(N2C(=S)NC3c4cc(Cl)ccc4OC2(C)C3C(=O)N(C)C)cc1` (stereo unspecified) gave PABP polyA inh -8, HCV core dimer -2, PABP1 MLLE inh 44*, eIF4H inh -1, NS3 helicase inh -8 and FID counter -19.
`CCNC(=O)C1(C)CCCN(Cc2ccc3ccccc3c2Br)C1` (stereo unspecified) gave PABP1 MLLE inh -8.
COC(=O)[C@@]1(Cc2ccc(F)cc2)[C@@H]2[C@@H](CC(=O)[C@H]2CC(=O)C(=O)N(C)C)CN1C(=O)c1ccccc1 was read as PABP polyA inh 118*, HCV core dimer -23, PABP1 MLLE inh -6, eIF4H inh 71*, NS3 helicase inh 26 and FID counter -48.
CCOC(=O)CNC(c1ccccc1)c1cc(Br)ccc1NC(=O)OCC (stereo unspecified) was read as PABP polyA inh 55*, HCV core dimer 8, PABP1 MLLE inh 0, eIF4H inh 104*, NS3 helicase inh -16 and FID counter -24.
O=C1NC(=Nc2ccccc2Cl)S/C1=C\c1cc([N+](=O)[O-])ccc1O was read as PABP polyA inh 13*, HCV core dimer 19, PABP1 MLLE inh -89, eIF4H inh 66, NS3 helicase inh 19 and FID counter 6.
Screening COC(=O)\C(C(C)=O)=C(/C=C/C=C/C=C/N(C)C)N(C)C returned PABP polyA inh 66*, HCV core dimer 42, PABP1 MLLE inh 3, eIF4H inh 90*, NS3 helicase inh 36 and FID counter -24.
Screening O=C(O)c1ccc2c(c1)C(=O)N(N1C(=O)c3ccccc3C1=O)C2=O returned PABP polyA inh 122*, HCV core dimer -9, PABP1 MLLE inh 5, eIF4H inh -12, NS3 helicase inh 3 and FID counter 4.
For OC[C@@H]1CN(Cc2ccccc2)C[C@H](n2cnc3c(NC4CCCC4)ncnc32)O1 the results were PABP1 MLLE inh 2.
`COCCNC(=O)C1(C)CCCN(Cc2csc(-c3ccc(Cl)cc3)n2)C1` (stereo unspecified) gave PABP1 MLLE inh -2.
CCCS(=O)(=O)NC(=O)C1(C)CCCN(C(=O)c2c(F)ccc(C)c2F)C1 (stereo unspecified) was read as PABP1 MLLE inh -7.
`O=C(NC(c1ccccc1)c1ccccc1)C1(c2cccs2)CCOCC1` gave PABP polyA inh 1.4*, HCV core dimer 6, PABP1 MLLE inh -8, eIF4H inh inconclusive, NS3 helicase inh -1 and FID counter -32.
Screening CCCCOc1cccc2c(=O)n(CC(=O)Nc3ccc4c(c3)OCCO4)ccc12 returned PABP1 MLLE inh 8.
For O=P(c1ccccc1)(c1ccccc1)c1cc(S(=O)(=O)O)ccc1O the results were PABP polyA inh 30*, PABP1 MLLE inh -9, eIF4H inh 78*, NS3 helicase inh 5 and FID counter -6.
`Cc1ccccc1C(=O)NN1C(=O)CSC1=S` gave PABP polyA inh 27, HCV core dimer -20, PABP1 MLLE inh -9, eIF4H inh -12, NS3 helicase inh 13 and FID counter -3.
Cn1nnc(NC(=S)NC(=O)c2cc(Cl)ccc2Cl)n1 was read as PABP polyA inh -1, HCV core dimer -10, PABP1 MLLE inh 36, eIF4H inh 7, NS3 helicase inh 16 and FID counter -9.
For CCOC(=O)c1cc2c(=O)n3cccc(C)c3nc2n(C)c1=N the results were PABP polyA inh 62*, eIF4H inh 96*, NS3 helicase inh 11 and FID counter 18.
Screening Cc1cccn2c(=O)c3cc(C(=O)NC4CCCCC4)c(=N)n(Cc4ccccc4)c3nc12 returned PABP polyA inh 2, HCV core dimer 6, PABP1 MLLE inh -1, eIF4H inh -3, NS3 helicase inh -18 and FID counter 2.
Screening Nc1nnc(-c2cc3c(ccc4ccccc43)oc2=O)s1 returned PABP polyA inh -1, eIF4H inh 86*, NS3 helicase inh -10 and FID counter 4.
For Cn1c(N)c(C(=O)COC(=O)c2ccccc2C(=O)c2ccc(Cl)c([N+](=O)[O-])c2)c(=O)n(C)c1=O the results were PABP1 MLLE inh -23.
`CCN(CC)CCNc1nc(SC)nc2sc3c(c12)CCN(C)C3` gave PABP polyA inh 12, HCV core dimer -5, PABP1 MLLE inh -17, eIF4H inh 1, NS3 helicase inh 4 and FID counter 27.
CN(Cc1ccccc1)C(=O)C1(C)CCN1C(=O)Cc1ccc(Cl)cc1Cl (stereo unspecified) was read as PABP1 MLLE inh 9.
For CCCCn1c(N)c(N(Cc2ccccc2OC)C(=O)C(C)C)c(=O)[nH]c1=O the results were PABP polyA inh 35, HCV core dimer -12, PABP1 MLLE inh -4, eIF4H inh 2, NS3 helicase inh -1 and FID counter -5.
O=C(CN1CCOCC1)N/N=C/c1ccc(-c2ccc(C(=O)O)cc2)o1 was read as PABP polyA inh 68*, HCV core dimer 0, PABP1 MLLE inh -132, eIF4H inh 25, NS3 helicase inh 9 and FID counter 1.
